Measured values published in ChEMBL document CHEMBL3739416, “Discovery of a marine-derived bis-indole alkaloid fascaplysin, as a new class of potent P-glycoprotein inducer and establishment of its structure-activity relationship” (Eur J Med Chem, 2016).
Calls of active or inactive are those of the source. The calls are words filed in the database; no cut-off is given here.

Legend:
[1] = test system: LS180; experiment: Induction of P-glycoprotein in human LS180 cells assessed as accumulation of intracellular rhodamine-123 at 5 uM after 48 hrs by fluorescence assay; assay type: cell-based
Summary of the method: (§1)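 LS-180 colorectal cells, seeded at 2 × 10⁴ per well, were grown 24 h and then exposed to compound for 48 h, with 0.1% final DMSO. Rifampicin at 10 µM served as the reference inducer. Cells were held in HANKS buffer for 40 min, then loaded with Rh123 for 90 min and washed four times in cold PBS. Lysis was 1 h in 0.1% Triton X-100/0.2 N NaOH. Read-out was intracellular Rh123 per total protein, expressed as % of untreated control. Values are the mean ± SD of three experiments.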

[2] = test system: LS180; experiment: Induction of P-glycoprotein in human LS180 cells assessed as accumulation of intracellular rhodamine-123 at 1 uM after 48 hrs by fluorescence assay relative to control; assay type: cell-based; summary of the method: as §1
[3] = Cytotoxicity against human LS180 cells assessed as cell viability at 10 uM after 48 hrs by MTT assay relative to control; assay type: cell-based; conditions: read-out: Activity
Summary of the method: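 LS-180 cells were seeded at 1 × 10⁴ per well, allowed 24 h, then treated with compound. MTT dye was added 4 h before the end. Formazan was dissolved in DMSO and absorbance read at 570 nm. Viability was expressed relative to the untreated control, taken as 100%.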

[4] = test system: LS180; experiment: Induction of P-glycoprotein in human LS180 cells assessed as accumulation of intracellular rhodamine-123 at 10 uM after 48 hrs by fluorescence assay relative to control; assay type: cell-based; summary of the method: as §1
[5] = test system: LS180; experiment: Induction of P-glycoprotein in human LS180 cells assessed as accumulation of intracellular rhodamine-123 at 125 nM after 48 hrs by fluorescence assay relative to control; assay type: cell-based; summary of the method: as §1
[6] = test system: LS180; experiment: Induction of P-glycoprotein in human LS180 cells assessed as accumulation of intracellular rhodamine-123 at 62.5 nM after 48 hrs by fluorescence assay relative to control; assay type: cell-based; summary of the method: as §1
[7] = test system: LS180; experiment: Induction of P-glycoprotein in human LS180 cells assessed as accumulation of intracellular rhodamine-123 at 250 nM after 48 hrs by fluorescence assay relative to control; assay type: cell-based; summary of the method: as §1
[8] = test system: LS180; experiment: Induction of P-glycoprotein in human LS180 cells assessed as accumulation of intracellular rhodamine-123 at 500 nM after 48 hrs by fluorescence assay relative to control; assay type: cell-based; summary of the method: as §1
[9] = test system: LS180; experiment: Induction of P-glycoprotein expression in human LS180 cells at 1 uM by Western blot analysis relative to control; assay type: cell-based
[10] = Thermodynamic aqueous solubility of the compound in water; assay type: physicochemical; conditions: read-out: Therm_solubility
[11] = Thermodynamic aqueous solubility of the compound in phosphate buffer saline; assay type: physicochemical; conditions: read-out: Therm_solubility
[12] = Thermodynamic aqueous solubility of the compound in stimulated gastric fluid; assay type: ADME; conditions: simulated gastric fluid; read-out: Therm_solubility
[13] = Thermodynamic aqueous solubility of the compound in stimulated intestinal fluid; assay type: ADME; conditions: simulated intestinal fluid; read-out: Therm_solubility
[14] = Cytotoxicity against HGF cells assessed as cell viability after 48 hrs by MTT assay; assay type: cell-based; conditions: Homo sapiens
Summary of the method: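 Normal human gingival fibroblasts grown in MEM with 1% non-essential amino acids, 10% FCS, penicillin G and streptomycin at 37 °C, 5% CO2. Seeded at 1 × 10⁴ cells/well for 24 h, then compound-treated. MTT added 4 h before the end, formazan dissolved in DMSO, absorbance read at 570 nm. Viability expressed relative to untreated control set as 100%.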

SMILES: O=[N+]([O-])c1ccc(CN2CCc3c([nH]c4ccccc34)C2)o1
- Activity [1]: inactive

SMILES: O=C1c2cc(Cl)ccc2-[n+]2ccc3c([nH]c4ccccc43)c21
- Activity [2]: 58.7%
- viability at 48 h, 10 µM [3]: 67.9%

SMILES: O=C(c1cnccn1)N1CCc2c([nH]c3ccccc23)C1
- Activity [1]: inactive

SMILES: COc1ccc(C(=O)c2nccc3c2[nH]c2ccccc23)c(OC)c1
- Activity [2]: 108%
- viability at 48 h, 10 µM [3]: 82.2%

SMILES: CN1CCN(C(=O)N2CCc3c([nH]c4ccccc34)C2)CC1
- Activity [1]: inactive

SMILES: O=C(c1ccccc1Br)c1nccc2c1[nH]c1ccccc12
- Activity [2]: 105%
- viability at 48 h, 10 µM [3]: 80.3%

SMILES: c1ccc2c3c([nH]c2c1)CN(Cc1ccncc1)CC3
- Activity [1]: inactive

SMILES: O=C(c1cc(F)c(Cl)cc1Cl)c1nccc2c1[nH]c1ccccc12
- Activity [2]: 106%
- viability at 48 h, 10 µM [3]: 92.4%

SMILES: O=C(c1ccc(C(F)(F)F)cc1)c1nccc2c1[nH]c1ccccc12
- Activity [2]: 107%
- viability at 48 h, 10 µM [3]: 106%

SMILES: O=C1c2ccc(Cl)c(Cl)c2-[n+]2ccc3c([nH]c4ccccc43)c21
- Activity [2]: 57.8%
- viability at 48 h, 10 µM [3]: 57.4%

SMILES: O=C(c1ccccc1)c1nccc2c1[nH]c1ccccc12
- Activity [2]: 94.6%
- viability at 48 h, 10 µM [3]: 67.5%

SMILES: O=C1c2ccc(Cl)cc2-[n+]2ccc3c([nH]c4ccccc43)c21
- Activity [2]: 57.1%
- viability at 48 h, 10 µM [3]: 66.2%

SMILES: O=C(c1cc(F)c(F)cc1Cl)c1nccc2c1[nH]c1ccccc12
- Activity [2]: 112%
- viability at 48 h, 10 µM [3]: 81.9%

SMILES: c1ccc2c(CN3CCc4c([nH]c5ccccc45)C3)c3ccccc3cc2c1
- Activity [1]: inactive

SMILES: O=C(c1ccc(-c2cc(C(F)(F)F)ccc2Cl)o1)N1CCc2c([nH]c3ccccc23)C1
- Activity [1]: inactive

SMILES: C[n+]1ccc2c([nH]c3ccccc32)c1C(=O)c1c[nH]c2ccccc12
- Activity [2]: 77.6%
- viability at 48 h, 10 µM [3]: 69.1%

SMILES: O=C1c2cc(F)c(Cl)cc2-[n+]2ccc3c([nH]c4ccccc43)c21
- Activity [2]: 55.5%
- viability at 48 h, 10 µM [3]: 36.8%

SMILES: CO[C@H]1/C=C/O[C@@]2(C)Oc3c(C)c(O)c4c(O)c(c(/C=N/N5CCN(C)CC5)c(O)c4c3C2=O)NC(=O)/C(C)=C\C=C\[C@H](C)[C@H](O)[C@@H](C)[C@@H](O)[C@@H](C)[C@H](OC(C)=O)[C@@H]1C
- Activity [4]: 67.1%

SMILES: O=C(c1ccc2ccccc2n1)N1CCc2c([nH]c3ccccc23)C1
- Activity [1]: inactive

SMILES: C[n+]1ccc2c([nH]c3ccccc32)c1C(=O)c1ccccc1Cl
- Activity [2]: 71.4%
- viability at 48 h, 10 µM [3]: 69.7%

SMILES: O=C(c1c[nH]c2ccccc12)N1CCc2c([nH]c3ccccc23)C1
- Activity [1]: inactive

SMILES: O=C(c1ccc(Cl)cc1Cl)c1nccc2c1[nH]c1ccccc12
- Activity [2]: 97.3%
- viability at 48 h, 10 µM [3]: 98.8%

SMILES: c1ccc2cc(CN3CCc4c([nH]c5ccccc45)C3)ccc2c1
- Activity [1]: inactive

SMILES: O=C1c2cc(F)c(F)cc2-[n+]2ccc3c([nH]c4ccccc43)c21.[Cl-]
- Activity [2]: 49.6%
- Activity [5]: 33.8%
- Activity [6]: 35.5%
- Activity [7]: 35.3%
- Activity [8]: 30.6%
- viability at 48 h, 10 µM [3]: 63.5%
- fold change (FC) [9]: 4
- solubility thermodynamic [10]: > 1500 µg/mL
- solubility thermodynamic [11]: 80 µg/mL
- solubility thermodynamic [12]: 80 µg/mL
- solubility thermodynamic [13]: < 5 µg/mL

SMILES: O=C(c1ccc(Cl)c(Cl)c1Cl)c1nccc2c1[nH]c1ccccc12
- Activity [2]: 104%
- viability at 48 h, 10 µM [3]: 84.9%

SMILES: Clc1ccc(CN2CCc3c([nH]c4ccccc34)C2)s1
- Activity [1]: inactive

SMILES: O=C(c1cc(Cl)ccc1Cl)c1nccc2c1[nH]c1ccccc12
- Activity [2]: 103%
- viability at 48 h, 10 µM [3]: 69.6%

SMILES: O=C1c2ccccc2-[n+]2ccc3c([nH]c4ccccc43)c21.[Cl-] [FASCAPLYSIN CHLORIDE]
- Activity [2]: 57.6%
- Activity [5]: 39.3%
- Activity [6]: 42.9%
- Activity [7]: 43.7%
- Activity [8]: 34.5%
- IC50 [14]: 4 µM
- viability at 48 h, 10 µM [3]: 57.5%
- solubility thermodynamic [10]: > 1500 µg/mL
- solubility thermodynamic [11]: > 1500 µg/mL
- solubility thermodynamic [12]: > 1500 µg/mL
- solubility thermodynamic [13]: > 1500 µg/mL

SMILES: O=C(c1ccc(Br)o1)N1CCc2c([nH]c3ccccc23)C1
- Activity [1]: inactive

SMILES: O=C(c1ccc(-c2ccccc2)cc1)N1CCc2c([nH]c3ccccc23)C1
- Activity [1]: inactive

SMILES: O=C(c1cc2ccccc2o1)N1CCc2c([nH]c3ccccc23)C1
- Activity [1]: inactive

SMILES: O=C(c1c[nH]c2ccccc12)c1nccc2c1[nH]c1ccccc12
- Activity [2]: 99.4%
- viability at 48 h, 10 µM [3]: 78.7%

SMILES: C[n+]1ccc2c([nH]c3ccccc32)c1C(=O)c1ccccc1Br.[I-]
- Activity [2]: 70.1%
- Activity [5]: 41.8%
- Activity [6]: 80%
- Activity [7]: 42.3%
- Activity [8]: 33.6%
- viability at 48 h, 10 µM [3]: 69.1%
- fold change (FC) [9]: 8
- solubility thermodynamic [10]: 800 µg/mL
- solubility thermodynamic [11]: 800 µg/mL
- solubility thermodynamic [12]: 800 µg/mL
- solubility thermodynamic [13]: 800 µg/mL

SMILES: O=C1c2c(Cl)cccc2-[n+]2ccc3c([nH]c4ccccc43)c21
- Activity [2]: 59.2%
- viability at 48 h, 10 µM [3]: 63.4%

SMILES: C[n+]1ccc2c([nH]c3ccccc32)c1C(=O)c1ccccc1F
- Activity [2]: 79%
- viability at 48 h, 10 µM [3]: 69.8%

SMILES: Cc1noc(C)c1CN1CCc2c([nH]c3ccccc23)C1
- Activity [1]: inactive

SMILES: C[n+]1ccc2c([nH]c3ccccc32)c1C(=O)c1ccccc1
- Activity [2]: 75.2%
- viability at 48 h, 10 µM [3]: 77.5%

SMILES: O=C(N1CCOCC1)N1CCc2c([nH]c3ccccc23)C1
- Activity [1]: inactive

SMILES: O=C(c1ccc(-c2cccc([N+](=O)[O-])c2)o1)N1CCc2c([nH]c3ccccc23)C1
- Activity [1]: inactive

SMILES: O=C(c1c(F)cccc1Cl)c1nccc2c1[nH]c1ccccc12
- Activity [2]: 89.6%
- viability at 48 h, 10 µM [3]: 60.1%

SMILES: O=C1NCCN1C(=O)N1CCc2c([nH]c3ccccc23)C1
- Activity [1]: inactive

SMILES: C[n+]1ccc2c([nH]c3ccccc32)c1C(=O)c1ccc(C(F)(F)F)cc1
- Activity [2]: 78.5%
- viability at 48 h, 10 µM [3]: 75.7%

SMILES: Cc1ncsc1C(=O)N1CCc2c([nH]c3ccccc23)C1
- Activity [1]: inactive

SMILES: Cc1ccsc1C(=O)N1CCc2c([nH]c3ccccc23)C1
- Activity [1]: inactive

SMILES: c1ccc2[nH]c(CN3CCc4c([nH]c5ccccc45)C3)nc2c1
- Activity [1]: inactive

SMILES: O=C(c1ccccc1Cl)c1nccc2c1[nH]c1ccccc12
- Activity [2]: 105%
- viability at 48 h, 10 µM [3]: 89.4%

SMILES: c1ccc2nc(CN3CCc4c([nH]c5ccccc45)C3)ccc2c1
- Activity [1]: inactive

SMILES: O=C(c1ccc([N+](=O)[O-])s1)N1CCc2c([nH]c3ccccc23)C1
- Activity [1]: inactive

SMILES: O=C(c1ccccc1F)c1nccc2c1[nH]c1ccccc12
- Activity [2]: 101%
- viability at 48 h, 10 µM [3]: 98.4%
